In ChEMBL document CHEMBL1629681 (Antimicrob Agents Chemother, 2010):

How the values were obtained:
Format in all cases: ADME, organism-based
[1] = Terminal half life in human with normal renal function; conditions: in vivo, read-out: beta t1/2 (converted)
[2] = Cmax in patient with end-stage renal failure undergoing hemodialysis at 4 mg/kg, iv after 2 hrs by LC/MS/MS analysis; parameters: dose 4 mg/kg, route intravenous; conditions: human, in vivo
Summary of the method: (§1)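 End-stage renal failure patients on 6-h Genius dialysis, hemodialysis or hemodiafiltration received a single 2-h iv infusion of 4 mg/kg. Venous plasma sampled before dosing and at 1, 2, 3, 4, 6 and 6.5 h from a site other than the infusion line, stored at −20°C. Quantified by LC-MS-MS against a 30 to 5,000 ng/ml calibration, analysed noncompartmentally.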

[3] = Cmax in patient with end-stage renal failure undergoing hemodiafiltration at 4 mg/kg, iv after 2 hrs by LC/MS/MS analysis; parameters: dose 4 mg/kg, route intravenous; conditions: human, in vivo; summary of the method: as §1
[4] = Cmax in patient with end-stage renal failure undergoing genius system-mediated dialysis at 4 mg/kg, iv after 2 hrs by LC/MS/MS analysis; parameters: dose 4 mg/kg, route intravenous; conditions: human, in vivo; summary of the method: as §1

Question: What does the source list for `C[C@@H](c1ncncc1F)[C@](O)(Cn1cncn1)c1ccc(F)cc1F` [VORICONAZOLE]?
Answer: half-life [1]: 7 h; Cmax [2]: 1700 ng/mL; Cmax [3]: 1900 ng/mL; Cmax [4]: 1800 ng/mL
